Source: ChEMBL document CHEMBL1138042, “2-[(4-phenylpiperazin-1-yl)methyl]imidazo(di)azines as selective D4-ligands. Induction of penile erection by 2-[4-(2-methoxyphenyl)piperazin-1-ylmethyl]imidazo[1,2-a]pyridine (PIP3EA), a potent and selective D4 partial agonist” (J Med Chem, 2006)

Tests used:
D(1A) dopamine receptor = D(1A) dopamine receptor (Sus scrofa, UniProt P50130); test: Displacement of [3H][…] from dopamine receptor D1 in porcine striatal membrane; format: cell membranes, Striatum
[1] = molecular target: T1, Dopamine receptors; D2 & D4 (Homo sapiens) (UniProt P14416+P21917); test: Selectivity for human dopamine D4.4 receptor over dopamine D2(short) receptor; format: protein assay
[2] = molecular target: T1, Dopamine receptors; D2 & D4 (Homo sapiens); test: Selectivity for human dopamine D4.4 receptor over dopamine D2(long) receptor; format: protein assay
D(2) dopamine receptor [3] = molecular target: T2, D(2) dopamine receptor (Homo sapiens, UniProt P14416); test: Displacement of [3H]spiperone from human dopamine receptor D2(long) in CHO cell membrane; format: cell membranes
D(2) dopamine receptor [4] = molecular target: T2, D(2) dopamine receptor; test: Displacement of [3H]spiperone from human dopamine receptor D2(short) in CHO cell membrane; format: cell membranes
D(3) dopamine receptor = D(3) dopamine receptor (Homo sapiens, UniProt P35462); test: Displacement of [3H]spiperone from human dopamine receptor D3 in CHO cell membrane; format: cell membranes
D(4) dopamine receptor [5] = molecular target: T3, D(4) dopamine receptor (Homo sapiens, UniProt P21917); test: Displacement of [3H]spiperone from human dopamine receptor D4.4 in CHO cell membrane; format: cell membranes
T3 sequence (P21917 whole entry): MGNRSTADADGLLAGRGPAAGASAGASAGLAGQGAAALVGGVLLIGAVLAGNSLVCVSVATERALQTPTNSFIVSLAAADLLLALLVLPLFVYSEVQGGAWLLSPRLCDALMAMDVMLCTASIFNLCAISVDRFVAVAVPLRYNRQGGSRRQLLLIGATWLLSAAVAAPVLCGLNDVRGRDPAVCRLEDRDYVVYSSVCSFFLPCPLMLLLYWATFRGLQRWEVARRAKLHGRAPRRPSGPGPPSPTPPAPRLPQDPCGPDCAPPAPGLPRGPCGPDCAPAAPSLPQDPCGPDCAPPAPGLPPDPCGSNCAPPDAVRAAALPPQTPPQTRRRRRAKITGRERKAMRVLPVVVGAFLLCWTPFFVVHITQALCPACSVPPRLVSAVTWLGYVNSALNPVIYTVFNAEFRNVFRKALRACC

Rattus norvegicus [6] = test: Penile erection in Sprague-Dawley rat at 5 ug/kg, sc; format: functional
Outline: (§1)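 Male Sprague-Dawley rats (225-250 g) were dosed s.c. (0.2 mL/rat) or i.c.v. (10 µL/rat, via a stereotaxic guide cannula implanted under chloral hydrate 3 days earlier). Vehicle was ethanol diluted in water to 0.3%. Rats were acclimated 30 min in individual cages, then observed 60 min after injection. Erections were scored as penis emerging from the sheath. Means ± SEM, 6 rats/group; cannula placement was checked histologically.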

Rattus norvegicus [7] = test: Penile erection in Sprague-Dawley rat at 0.5 ug/kg, icv; format: functional; conditions: in the assay text read “0.5 ug/rat” for “0.5 ug/kg”; outline: as §1
[8] = molecular target: 5-hydroxytryptamine receptor 2A (Sus scrofa, UniProt P50129); test: Displacement of [3H]ketanserin from 5HT2 receptor in porcine cortical membrane; format: cell membranes
[9] = molecular target: T4, D(4) dopamine receptor (Homo sapiens) (UniProt P21917); test: Intrinsic activity at human D4.2 receptor assessed as [3H]thymidine incorporation in CHO 10001 cells relative to quinpirole by mitogenesis assay; format: functional, cell-based
T4 sequence (whole entry): T3 sequence (P21917 whole entry)
Outline: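 CHO10001 cells expressing human D4.2 were seeded at 5000 cells/well, grown 72 h in serum medium, then switched to serum-free medium. Compound was applied for 20 h at 8 concentrations (0.01-10 000 nM) in hexaduplicate. [³H]thymidine (0.02 µCi/well) was added for 2 h and incorporation counted.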

[10] = molecular target: T4, D(4) dopamine receptor (Homo sapiens); test: Intrinsic activity at human D4.4 receptor expressed in CHOK1 cells assessed as stimulation of [35S]GTP-gammaS binding relative to quinpirole; format: functional, cell-based; conditions: CHO-K1
Outline: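 Membranes from CHO cells stably expressing human D4.4 (Bmax 2.25 pmol/mg protein) in HEPES buffer pH 7.4 with 1 µM GDP at 37 °C. Test agent given at eight concentrations (0.01–10 000 nM) in hexaduplicate for 30 min, then 0.1 nM [35S]GTPγS for a further 30 min. Bound label filtered and counted.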

Rattus norvegicus [11] = test: Penile erection in Sprague-Dawley rat at 20 ug/kg, sc; format: functional; outline: as §1
Rattus norvegicus [12] = test: Penile erection in Sprague-Dawley rat at 1 ug, icv; format: functional; outline: as §1
[13] = Selectivity for human dopamine D4.4 receptor over adrenergic alpha-1 receptor
D(4) dopamine receptor [14] = molecular target: T3, D(4) dopamine receptor; test: Activity at human D4.2 receptor assessed as [3H]thymidine incorporation in CHO 10001 cells by mitogenesis assay; format: functional, cell-based
[15] = molecular target: Dopamine receptors; D3 & D4 (Homo sapiens) (UniProt P35462+P21917); test: Selectivity for human dopamine D4.4 receptor over dopamine D3 receptor; format: protein assay
[16] = Selectivity for human dopamine D4.4 receptor over porcine dopamine D1 receptor
D(4) dopamine receptor [17] = molecular target: T3, D(4) dopamine receptor; test: Activity at human D4.4 receptor expressed in CHOK1 cells assessed as stimulation of [35S]GTP-gammaS binding; format: functional, cell-based, CHO-K1
[18] = molecular target: Adrenergic receptor alpha-1 (Sus scrofa); test: Displacement of [3H]prazosin from porcine Adrenergic alpha-1 receptor in porcine brain

T1 sequence (P14416 whole entry, looked up, one chain of several): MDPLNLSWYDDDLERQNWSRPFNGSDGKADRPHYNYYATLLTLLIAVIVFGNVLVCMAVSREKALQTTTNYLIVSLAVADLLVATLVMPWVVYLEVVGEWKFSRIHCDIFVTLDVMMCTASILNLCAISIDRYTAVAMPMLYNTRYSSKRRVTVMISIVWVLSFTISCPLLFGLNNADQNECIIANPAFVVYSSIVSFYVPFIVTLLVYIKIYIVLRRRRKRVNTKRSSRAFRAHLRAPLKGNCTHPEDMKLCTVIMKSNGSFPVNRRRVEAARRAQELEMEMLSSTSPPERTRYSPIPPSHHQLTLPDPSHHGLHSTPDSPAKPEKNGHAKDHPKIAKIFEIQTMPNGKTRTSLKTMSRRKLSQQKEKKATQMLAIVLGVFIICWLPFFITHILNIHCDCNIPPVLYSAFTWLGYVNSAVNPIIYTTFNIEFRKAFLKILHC
T2 sequence (P14416 whole entry): as the sequence (P14416 whole entry, looked up, one chain of several) above
Chain of D(1A) dopamine receptor (P50130 whole entry): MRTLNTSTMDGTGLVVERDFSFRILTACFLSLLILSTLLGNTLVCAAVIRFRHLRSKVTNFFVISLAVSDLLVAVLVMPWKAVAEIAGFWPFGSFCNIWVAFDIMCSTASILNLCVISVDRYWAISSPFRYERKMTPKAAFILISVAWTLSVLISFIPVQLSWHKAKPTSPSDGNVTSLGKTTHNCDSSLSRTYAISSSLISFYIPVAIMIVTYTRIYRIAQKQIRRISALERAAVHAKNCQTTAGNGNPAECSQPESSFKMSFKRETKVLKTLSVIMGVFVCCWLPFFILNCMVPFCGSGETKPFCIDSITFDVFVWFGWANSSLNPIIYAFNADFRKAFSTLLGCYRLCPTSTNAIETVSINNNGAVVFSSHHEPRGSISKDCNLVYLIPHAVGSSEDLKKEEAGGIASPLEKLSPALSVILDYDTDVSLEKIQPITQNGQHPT
Chain of 5-hydroxytryptamine receptor 2A (P50129 whole entry): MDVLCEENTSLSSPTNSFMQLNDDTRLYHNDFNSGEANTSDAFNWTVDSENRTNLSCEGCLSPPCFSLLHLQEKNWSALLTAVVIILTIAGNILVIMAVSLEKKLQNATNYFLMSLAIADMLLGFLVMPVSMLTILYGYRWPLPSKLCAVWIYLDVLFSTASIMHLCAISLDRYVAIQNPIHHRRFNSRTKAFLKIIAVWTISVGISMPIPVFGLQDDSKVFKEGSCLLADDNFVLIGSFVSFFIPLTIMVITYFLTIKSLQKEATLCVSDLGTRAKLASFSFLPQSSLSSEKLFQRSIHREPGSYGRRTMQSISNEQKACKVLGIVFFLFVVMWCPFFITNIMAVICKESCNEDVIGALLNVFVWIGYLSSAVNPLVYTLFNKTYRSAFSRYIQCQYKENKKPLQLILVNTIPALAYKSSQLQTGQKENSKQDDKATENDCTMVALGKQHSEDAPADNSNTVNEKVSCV
Chain of D(3) dopamine receptor (P35462 whole entry): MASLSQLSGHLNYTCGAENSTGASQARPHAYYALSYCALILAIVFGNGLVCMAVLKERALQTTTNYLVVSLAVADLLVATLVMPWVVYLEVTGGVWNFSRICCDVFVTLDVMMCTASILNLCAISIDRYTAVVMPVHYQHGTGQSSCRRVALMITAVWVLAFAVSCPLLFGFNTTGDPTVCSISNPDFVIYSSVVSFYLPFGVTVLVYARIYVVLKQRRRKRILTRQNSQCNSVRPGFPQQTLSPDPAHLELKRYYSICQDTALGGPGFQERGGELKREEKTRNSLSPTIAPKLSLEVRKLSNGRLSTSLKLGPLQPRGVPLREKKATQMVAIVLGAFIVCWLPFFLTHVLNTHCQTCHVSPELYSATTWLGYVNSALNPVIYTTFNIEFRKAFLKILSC
Chain of Dopamine receptors; D3 & D4 (Homo sapiens) (P35462 whole entry, looked up, one chain of several): as the sequence (P35462 whole entry) above

SMILES | Ki (D(1A) dopamine receptor) | Ki (D(2) dopamine receptor [3]) | Ki (D(2) dopamine receptor [4]) | Ki (D(3) dopamine receptor) | Ki (D(4) dopamine receptor [5]) | Activity [9] | also measured
COc1ccccc1N1CCN(Cc2cn3cc(C)cc(C#N)c3n2)CC1 | 40000 nM | 4200 nM | 2700 nM | 3500 nM | 1.3 nM |  | Selectivity ratio [1]: 2080; Selectivity ratio [2]: 3230
COc1ccccc1N1CCN(Cc2cn3cc(C)cc(N4CCOCC4)c3n2)CC1 | 6400 nM | 210 nM | 100 nM | 2100 nM | 2.3 nM |  | 
COc1ccccc1N1CCN(Cc2cn3cc(C)cc(Br)c3n2)CC1 | 5600 nM | 240 nM | 150 nM | 670 nM | 0.99 nM |  | 
N#Cc1ccc2[nH]c(CN3CCN(c4ccc(F)cc4)CC3)cc2c1 | 8600 nM |  |  |  |  |  | 
Cc1cccc(C(=O)NCN2CCN(c3ccccc3C#N)CC2)c1 |  |  |  |  |  |  | Selectivity ratio [13]: 8
Fc1ccc(N2CCN(Cc3cn4nc(Cl)ccc4n3)CC2)cc1 | 7000 nM | 9900 nM | 12000 nM | 5600 nM | 4 nM |  | 
COc1ccccc1N1CCN(Cc2cn3cc(C)cc(-n4cccn4)c3n2)CC1 | 8700 nM | 530 nM | 280 nM | 2400 nM | 1.6 nM |  | 
COc1ccccc1N1CCN(Cc2cn3cc(I)ccc3n2)CC1 | 6400 nM | 73 nM | 72 nM | 600 nM | 0.33 nM | 10% | EC50 (D(4) dopamine receptor [14]): 0.52 nM
COc1ccccc1N1CCN(Cc2cn3cc(C)cc(-c4ccccc4)c3n2)CC1 | 2900 nM | 49 nM | 28 nM | 390 nM | 0.84 nM |  | 
Fc1ccc(N2CCN(Cc3cn4cccnc4n3)CC2)cc1 | 47000 nM | 55000 nM | 49000 nM | 60000 nM | 2800 nM |  | 
Fc1ccc(N2CCN(Cc3cn4ccncc4n3)CC2)cc1 | 15000 nM | 64000 nM | 68000 nM | 42000 nM | 500 nM |  | 
N#Cc1ccc2[nH]c(CN3CCN(c4ccccc4)CC3)cc2c1 | 13000 nM |  |  |  |  |  | 

Further lines, with some results ahead:

Ki (D(1A) dopamine receptor) | Ki (D(2) dopamine receptor [3]) | Ki (D(2) dopamine receptor [4]) | Ki (D(3) dopamine receptor) | Ki (D(4) dopamine receptor [5]) | Activity [9] | SMILES | also measured
 |  |  |  |  | 46% | COc1ccccc1N1CCN(Cc2cn3ccccc3n2)CC1 | Activity (Rattus norvegicus [6]): 1.02; Activity (Rattus norvegicus [7]): 1.12; Ki [8]: 5900 nM; Activity [10]: 57%; Activity (Rattus norvegicus [11]): 2.42; Activity (Rattus norvegicus [12]): 2.32
7100 nM | 130 nM | 140 nM | 800 nM | 0.25 nM | 0% | COc1ccccc1N1CCN(Cc2cn3cc(Br)ccc3n2)CC1 | 
5900 nM | 88 nM | 97 nM | 470 nM | 0.53 nM | 0% | COc1ccccc1N1CCN(Cc2cn3cc(C)cc(I)c3n2)CC1 | 
1500 nM | 1100 nM | 670 nM | 1500 nM | 1.3 nM | 0% | Clc1ccc2nc(CN3CCN(c4ccc(Cl)c(Cl)c4)CC3)cn2n1 | Ki [8]: 1200 nM
2500 nM | 3500 nM | 3700 nM | 1000 nM | 0.99 nM | 0% | Clc1ccc(N2CCN(Cc3cn4cc(Br)ccc4n3)CC2)cc1Cl | Selectivity ratio [15]: > 440; Selectivity ratio [1]: > 440; Selectivity ratio [2]: > 440; Selectivity ratio [16]: > 440
13000 nM | 8000 nM | 7800 nM | 880 nM | 1900 nM |  | CN1CCN(c2ccc3nc(CN4CCN(c5ccc(Cl)c(Cl)c5)CC4)cn3n2)CC1 | 
6700 nM | 15000 nM | 16000 nM | 8800 nM | 7 nM | 6% | Clc1ccc(N2CCN(Cc3cn4ccccc4n3)CC2)cc1 | EC50 (D(4) dopamine receptor [14]): 1.8 nM; Ki [8]: 1200 nM; EC50 (D(4) dopamine receptor [17]): 2.6 nM; Activity [10]: 18%
8400 nM | 21000 nM | 19000 nM | 3100 nM | 44 nM |  | Fc1ccc(N2CCN(Cc3cn4ccccc4n3)CC2)cc1 | Selectivity ratio [15]: > 440; Selectivity ratio [1]: > 440; Selectivity ratio [2]: > 440; Selectivity ratio [16]: > 440; Ki [8]: 860 nM; Ki [18]: 260 nM
5500 nM | 12000 nM | 8200 nM | 7700 nM | 2 nM | 0% | Clc1ccc(N2CCN(Cc3cn4nc(Cl)ccc4n3)CC2)cc1 | Ki [8]: 910 nM
27000 nM | 590 nM | 280 nM | 1000 nM | 0.94 nM |  | COc1ccccc1N1CCN(Cc2cn3c(-n4cccn4)cccc3n2)CC1 | 
7700 nM | 96 nM | 79 nM | 1400 nM | 1.6 nM | 0% | COc1ccccc1N1CCN(Cc2cn3nc(Cl)ccc3n2)CC1 | Ki [8]: 3400 nM
2200 nM | 1100 nM | 710 nM | 850 nM | 120 nM |  | Clc1ccc(N2CCN(Cc3cn4nc(N5CCCCC5)ccc4n3)CC2)cc1Cl | 
2300 nM | 3200 nM | 2700 nM | 1700 nM | 1.4 nM | 0% | Clc1ccc(N2CCN(Cc3cn4ccccc4n3)CC2)cc1Cl | Ki [8]: 1200 nM
